Legend:
Adenosine receptor A2b = target: T1, Adenosine receptor A2b (Homo sapiens, UniProt P29275); assay: Displacement of [3H]DPCPX from human Adenosine A2B receptor expressed in HEK293 cells after 30 mins; type: cell-based
T1 sequence (P29275 whole entry): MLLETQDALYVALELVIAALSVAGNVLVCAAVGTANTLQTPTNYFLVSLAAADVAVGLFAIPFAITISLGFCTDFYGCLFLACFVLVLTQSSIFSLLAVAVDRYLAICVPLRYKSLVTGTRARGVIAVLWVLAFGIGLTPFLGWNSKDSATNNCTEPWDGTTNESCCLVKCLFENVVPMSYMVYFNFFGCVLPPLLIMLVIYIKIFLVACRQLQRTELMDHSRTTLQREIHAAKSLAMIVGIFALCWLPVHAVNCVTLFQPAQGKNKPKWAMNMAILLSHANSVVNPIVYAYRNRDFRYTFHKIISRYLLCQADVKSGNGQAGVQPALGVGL

[1] = target: Adenosine receptor A2a (Homo sapiens) (UniProt P29274); assay: Displacement of [3H]ZM241385 from human Adenosine A2A receptor expressed in HeLa cells at 1 uM after 30 mins; type: cell-based
How it was run: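 Membranes from HeLa cells expressing human A2A were labelled with 3 nM [3H]ZM241385, with non-specific binding defined by 50 µM NECA, and incubated at 25 °C for 30 min. The value is percent displacement of specific binding at 1 µM test compound (n = 2).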

[2] = target: T2, Adenosine receptor A1 (Homo sapiens) (UniProt P30542); assay: Displacement of [3H]DPCPX from human Adenosine A1 receptor expressed in CHO cells at 1 uM after 60 mins; type: cell-based
T2 sequence (whole entry): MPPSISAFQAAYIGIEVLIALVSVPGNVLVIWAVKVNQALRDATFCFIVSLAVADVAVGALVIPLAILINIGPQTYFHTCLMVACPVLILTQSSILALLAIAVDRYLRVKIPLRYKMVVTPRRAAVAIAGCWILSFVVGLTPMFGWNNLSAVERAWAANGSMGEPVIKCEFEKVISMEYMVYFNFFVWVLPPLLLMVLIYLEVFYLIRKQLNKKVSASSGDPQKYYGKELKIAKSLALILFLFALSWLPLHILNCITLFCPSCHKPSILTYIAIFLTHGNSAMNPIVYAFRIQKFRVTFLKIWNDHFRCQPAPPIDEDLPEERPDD
How it was run: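 Competition binding on membranes from CHO cells expressing human A1, labelled with 2 nM [3H]DPCPX. Non-specific binding was defined with 10 µM R-PIA, and incubation was at 25 °C for 60 min. The value is percent inhibition of specific binding at 1 µM test compound (n = 2, average).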

[3] = target: T3, Adenosine receptor A3 (Homo sapiens) (UniProt P0DMS8); assay: Displacement of [3H]NECA from human Adenosine A3 receptor expressed in HeLa cells at 1 uM after 180 mins
T3 sequence (whole entry): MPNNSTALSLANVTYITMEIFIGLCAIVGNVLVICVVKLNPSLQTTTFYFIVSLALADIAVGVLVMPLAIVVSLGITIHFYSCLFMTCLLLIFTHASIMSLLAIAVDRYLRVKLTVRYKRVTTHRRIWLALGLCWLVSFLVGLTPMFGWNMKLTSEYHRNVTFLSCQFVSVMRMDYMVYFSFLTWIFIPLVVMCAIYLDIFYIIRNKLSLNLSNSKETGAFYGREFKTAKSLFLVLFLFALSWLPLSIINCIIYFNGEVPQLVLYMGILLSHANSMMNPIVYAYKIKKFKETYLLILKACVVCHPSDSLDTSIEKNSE

[4] = target: T4, Adenosine receptor A2b (Homo sapiens) (UniProt P29275); assay: Displacement of [3H]DPCPX from human Adenosine A2B receptor expressed in HEK293 cells at 1 uM after 30 mins; type: cell-based
T4 sequence (whole entry): T1 sequence (P29275 whole entry)
How it was run: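 Membranes from HEK-293 cells expressing human A2B were labelled with 35 nM [3H]DPCPX, with non-specific binding defined by 400 µM NECA, and incubated at 25 °C for 30 min.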

Chain of Adenosine receptor A2a (Homo sapiens) (P29274 whole entry): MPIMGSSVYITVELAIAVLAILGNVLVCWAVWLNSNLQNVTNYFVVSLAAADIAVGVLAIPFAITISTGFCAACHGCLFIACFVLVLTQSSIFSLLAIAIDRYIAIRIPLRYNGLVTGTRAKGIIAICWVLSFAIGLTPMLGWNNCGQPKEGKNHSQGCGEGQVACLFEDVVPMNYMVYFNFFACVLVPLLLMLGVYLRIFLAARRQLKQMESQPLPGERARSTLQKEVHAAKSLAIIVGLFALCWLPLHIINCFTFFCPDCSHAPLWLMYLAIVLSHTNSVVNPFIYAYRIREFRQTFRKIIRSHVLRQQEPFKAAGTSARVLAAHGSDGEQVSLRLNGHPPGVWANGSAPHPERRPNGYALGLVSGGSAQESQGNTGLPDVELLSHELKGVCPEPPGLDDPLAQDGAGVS

Structure (SMILES)	Ki (Adenosine receptor A2b)	Activity [1]	Activity [2]	Activity [3]	Activity [4]
CC1=C(C(=O)OC(C)C)C(c2ccsc2)n2c(nc3ccccc32)N1 (racemic)	29.3 nM	3%	11%	21%	
CCOC(=O)C1=C(C)Nc2ncnn2C1c1ccoc1 (racemic)	602 nM	1%	2%	4%	
CCOC(=O)C1=C(C)Nc2ncnn2C1c1ccsc1 (racemic)	699 nM	21%	3%	2%	
CC1=C(C(=O)OC(C)C)C(c2ccco2)CC(=O)N1 (racemic)		14%	14%	31%	15%
CC1=C(C(=O)OC(C)C)C(c2cccs2)CC(=O)N1 (racemic)		1%	2%	22%	3%
CC1=C(C(=O)OC(C)C)C(c2cccs2)n2ncnc2N1 (racemic)		1%	1%	3%	1%
CC1=C(C(=O)OC(C)C)C(c2ccoc2)CC(=O)N1 (racemic)		25%	23%	24%	20%
CC1=C(C(=O)OC(C)C)C(c2ccsc2)CC(=O)N1 (racemic)		3%	4%	20%	21%
CCN1CC2=C(C1=O)C(c1ccco1)NC(=O)N2 (racemic)		7%	7%	20%	17%
CCN1CC2=C(C1=O)C(c1cccs1)NC(=O)N2 (racemic)		2%	12%	21%	28%
CCN1CC2=C(C1=O)C(c1ccoc1)NC(=O)N2 (racemic)		13%	16%	17%	35%
CCN1CC2=C(C1=O)C(c1ccsc1)NC(=O)N2 (racemic)		17%	27%	31%	18%
CCOC(=O)C1=C(C)NC(=O)CC1c1cccs1 (racemic)		11%	16%	21%	18%
CCOC(=O)C1=C(C)NC(=O)CC1c1ccoc1 (racemic)		8%	9%	15%	14%
CCOC(=O)C1=C(C)NC(=O)CC1c1ccsc1 (racemic)		4%	1%	13%	12%
CCOC(=O)C1=C(C)Nc2nccn2C1c1ccoc1 (racemic)		1%	2%	3%	12%
CCOC(=O)C1=C(C)Nc2nccn2C1c1ccsc1 (racemic)		3%	1%	2%	10%
CCOC(=O)C1=C(C)Nc2ncnn2C1c1ccco1 (racemic)		20%	15%	4%	3%
CCOC(=O)C1=C(C)Nc2ncnn2C1c1cccs1 (racemic)		2%	1%	15%	15%
O=C1NC2=C(C(=O)OC2)C(c2ccco2)N1 (racemic)		2%	3%	3%	2%
O=C1NC2=C(C(=O)OC2)C(c2cccs2)N1 (racemic)		1%	1%	1%	10%
O=C1NC2=C(C(=O)OC2)C(c2ccoc2)N1 (racemic)		3%	9%	1%	9%
O=C1NC2=C(C(=O)OC2)C(c2ccsc2)N1 (racemic)		3%	13%	2%	8%
